The values that follow come from ChEMBL document CHEMBL4411269, “Required Immunoproteasome Subunit Inhibition Profile for Anti-Inflammatory Efficacy and Clinical Candidate KZR-616 ((2 S,3 R)- N-(( S)-3-(Cyclopent-1-en-1-yl)-1-(( R)-2-methyloxiran-2-yl)-1-oxopropan-2-yl)-3-hydroxy-3-(4-methoxyphenyl)-2-(( S)-2-(2-morpholinoacetamido)propanamido)propenamide)” (J Med Chem, 2018).

Data set [1] deals with T1, Proteasome subunit beta type-8 (Homo sapiens) (UniProt P28062).
T1 sequence (whole entry): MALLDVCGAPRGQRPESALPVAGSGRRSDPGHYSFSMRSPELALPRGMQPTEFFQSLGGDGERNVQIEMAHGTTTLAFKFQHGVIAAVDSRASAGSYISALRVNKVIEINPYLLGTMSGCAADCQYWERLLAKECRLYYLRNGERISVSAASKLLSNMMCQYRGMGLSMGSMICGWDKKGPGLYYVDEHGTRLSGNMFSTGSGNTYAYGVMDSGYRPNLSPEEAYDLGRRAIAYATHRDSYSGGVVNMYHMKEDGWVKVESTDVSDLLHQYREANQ
As to the kind of experiment: Inhibition of LMP7 in human PBMC at 125 nM by ELISA. In short, it runs like this: (§1)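 Cryopreserved healthy-donor human PBMC in RPMI 1640 with 5% heat-inactivated FBS, exposed to compound (0.1% DMSO final) for 1 h at 37 °C, 5% CO2, then washed. Subunit-specific active-site occupancy read by ProCISE: biotinylated active-site probe binding, denaturation, streptavidin capture, subunit-specific antibody and HRP chemiluminescence. Signal normalized to protein and expressed relative to DMSO controls.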
Background: In an ELISA, binding on a coated surface is turned into a signal by an enzyme label.

The test system of data set [2] is PBMC. The data set is described as follows: Antiinflammatory activity in human PBMC assessed as reduction in anti-CD3/CD28 antibody-stimulated IFN-gamma expression at 125 nM preincubated for 1 hr followed by anti-CD3/CD28 antibody stimulation measured after 24 hrs by ELISA. It counts as functional, cell-based. In short, it runs like this: (§2)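 Healthy-donor PBMC, thawed from cryopreservation, 250 000 cells/well in RPMI 1640/5% FBS. Pretreated 1 h at 37 °C with compound alone or combined (0.1% DMSO final), washed 4 times, then stimulated 24 h with anti-CD3 and anti-CD28 antibodies. TNFα and IFNγ in supernatants by electrochemiluminescent ELISA; expressed relative to DMSO-treated controls (n = 6).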

Data set [3] has as its system Mus musculus. The data set is described as follows: In vivo inhibition of LMP7 in Balb/c mouse splenocytes at 20 mg/kg, iv followed by dosing repeat on day 6, 8, 11, 13 and 15 and measured on 1 hr post last dose. The format is functional, organism-based. In short, it runs like this:
(§3)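 BALB/c mice dosed iv bolus in 10% sulfobutyl ether−β-cyclodextrin/10 mM sodium citrate pH 3.5; tissues taken 1 h after administration. Splenocytes strained and red cells lysed; kidney frozen, then bead-homogenized. Hypotonic lysate (20 mM Tris pH 8, 5 mM EDTA) at 1 mg/mL (spleen) or 5 mg/mL (kidney) run in the ProCISE active-site ELISA. Background-subtracted, protein-normalized activity relative to vehicle animals; n = 3.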

In data set [4] the test system is Mus musculus. The data set is described as follows: In vivo inhibition of MECL-1 in Balb/c mouse splenocytes at 20 mg/kg, iv followed by dosing repeat on day 6, 8, 11, 13 and 15 and co-treated with 5 mg/kg, iv KZR-504 and measured on 1 hr post last dose. The format is functional, organism-based. In short, it runs like this: as §3
The test system of data set [5] is PBMC. As to the kind of experiment: Antiinflammatory activity in human PBMC assessed as reduction in anti-CD3/CD28 antibody-stimulated IFN-gamma expression at 125 nM preincubated for 1 hr followed by anti-CD3/CD28 antibody stimulation measured after 24 hrs in presence of KZR-504 by ELISA. It counts as functional, cell-based. In short, it runs like this:
as §2

Data set [6] addresses T2, Proteasome subunit beta type-9 (Homo sapiens) (UniProt P28065).
T2 sequence (whole entry): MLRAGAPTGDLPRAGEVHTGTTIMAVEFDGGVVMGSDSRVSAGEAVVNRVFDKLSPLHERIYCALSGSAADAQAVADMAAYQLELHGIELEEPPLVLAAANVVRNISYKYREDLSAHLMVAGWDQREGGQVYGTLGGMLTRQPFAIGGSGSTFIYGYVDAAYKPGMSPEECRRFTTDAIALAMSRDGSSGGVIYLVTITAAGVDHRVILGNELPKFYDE
As to the kind of experiment: Inhibition of LMP2 in human PBMC at 125 nM by ELISA.

Data set [7] in a line: Toxicity in Balb/c mouse assessed as change in body weight at 20 mg/kg, iv followed by dosing repeat on day 6, 8, 11, 13 and 15 and co-treated with 5 mg/kg, iv KZR-504 and measured until day 18. The format is organism-based. Conditions: in vivo.
For data set [8], the system named is PBMC. The data set is described as follows: Antiinflammatory activity in human PBMC assessed as reduction in anti-CD3/CD28 antibody-stimulated TNF-alpha expression at 125 nM preincubated for 1 hr followed by anti-CD3/CD28 antibody stimulation measured after 24 hrs by ELISA. The format is functional, cell-based. Summed up: as §2
Data set [9] in a line: Toxicity in Balb/c mouse assessed as change in body weight at 20 mg/kg, iv followed by dosing repeat on day 6, 8, 11, 13 and 15 and measured until day 18. The format is organism-based. Conditions: in vivo.
Data set [10] has as its system PBMC. As to the kind of experiment: Antiinflammatory activity in human PBMC assessed as reduction in LPS-stimulated IL-6 expression at 250 nM preincubated for 1 hr followed by LPS stimulation measured after 24 hrs by ELISA. The format is functional, cell-based. Summed up: (§4)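 Cryopreserved healthy-donor PBMC in RPMI 1640 with 5% heat-inactivated FBS, 250 000 cells/well. Compound (0.1% DMSO final) for 1 h at 37 °C, 5% CO2, then 4 washes with medium. Stimulated with 1 μg/mL LPS for 24 h; supernatant TNFα, IL-6 and IL-12/23p40 by electrochemiluminescent immunoassay. Mean level relative to DMSO controls, n = 6.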

Data set [11] concerns the target T3, Proteasome subunit beta type-8 (Homo sapiens, UniProt P28062).
T3 sequence (P28062 whole entry): T1 sequence (whole entry)
As to the kind of experiment: Inhibition of LMP7 in human MOLT4 cells by ELISA. The format is cell-based.

For data set [12], the target named is T1, Proteasome subunit beta type-8 (Homo sapiens). The data set is described as follows: Inhibition of LMP7 in human PBMC at 250 nM by ELISA. Summed up:
as §1

In data set [13] the test system is PBMC. As to the kind of experiment: Antiinflammatory activity in human PBMC assessed as reduction in LPS-stimulated TNF-alpha expression at 250 nM preincubated for 1 hr followed by LPS stimulation measured after 24 hrs by ELISA. The format is functional, cell-based. In short, it runs like this: as §4
The test system of data set [14] is PBMC. The data set is described as follows: Antiinflammatory activity in human PBMC assessed as reduction in anti-CD3/CD28 antibody-stimulated TNF-alpha expression at 250 nM preincubated for 1 hr followed by anti-CD3/CD28 antibody stimulation measured after 24 hrs by ELISA. It counts as functional, cell-based. In short, it runs like this:
as §2

Data set [15] addresses T4, Proteasome subunit beta type-10 (Mus musculus, UniProt O35955).
T4 sequence (O35955 whole entry): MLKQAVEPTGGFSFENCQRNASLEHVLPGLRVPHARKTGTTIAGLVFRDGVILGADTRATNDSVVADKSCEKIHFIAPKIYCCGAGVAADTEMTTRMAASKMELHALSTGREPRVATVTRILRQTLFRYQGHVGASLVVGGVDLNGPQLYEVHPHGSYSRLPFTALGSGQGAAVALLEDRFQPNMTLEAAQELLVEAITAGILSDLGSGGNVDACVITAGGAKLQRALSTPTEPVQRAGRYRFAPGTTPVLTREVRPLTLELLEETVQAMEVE
As to the kind of experiment: Inhibition of MECL1 in mouse A20 cells by ELISA. The format is cell-based. Summed up:
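Mouse A20 B-cell lymphoma cell lysate (1 mg/mL, hypotonic 20 mM Tris pH 8, 5 mM EDTA) treated with serially diluted compound for 1 h at 25 °C. Then 5 μM biotinylated active-site probe for 2 h at 25 °C, guanidine denaturation and streptavidin bead capture. Subunit-specific antibody and HRP chemiluminescence, signal normalized to protein, IC50 from percent activity versus DMSO controls.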

Activity calls are given as the source filed them. No cut-off for these calls is given here.

Consider `COc1ccc(C[C@H](NC(=O)[C@@H](C)NC(=O)[C@H]2CC[C@H](O)CC2)C(=O)N[C@@H](CC2=CCCC2)C(=O)[C@@]2(C)CO2)cc1`, for which the inhibition result (in data set [1]; in the data set on Mus musculus [3]; with Mus musculus [4]; in data set [6]) was “Active” throughout. The outcome with PBMC [2], in the data set with PBMC [5] and in the data set with PBMC [8] was Active. Besides, the Activity result in data set [7] and in data set [9] was “Non-Toxic” each time.

What is called IC50 is the concentration that gives 50% inhibition. As to `Cc1ccc(CC[C@H](NC(=O)[C@H](Cc2ccccc2)NC(=O)[C@H](CC(C)C)NC(=O)CN2CCCCCC2)C(=O)[C@@]2(C)CO2)cc1`, the result with PBMC [10], in the data set on PBMC [13] and in the data set on PBMC [14] was inactive. The IC50 in data set [11] was determined as 0.346 µM; in data set [15], 0.305 µM. Also, the inhibition entry in data set [12] is “Active”.

In the case of `COc1ccc([C@@H](O)[C@H](NC(=O)[C@H](C)NC(=O)CN2CCOCC2)C(=O)N[C@@H](CC2=CCCC2)C(=O)[C@@]2(C)CO2)cc1` [ZETOMIPZOMIB], the result in the data set on PBMC [10], in the data set with PBMC [13] and in the data set on PBMC [14] was Active. Further, the IC50 turned out to be 0.039 µM in data set [11] and 0.522 µM in [15].
